The values below come from ChEMBL document CHEMBL1833914, “Smardaesidins A-G, isopimarane and 20-nor-isopimarane diterpenoids from Smardaea sp., a fungal endophyte of the moss Ceratodon purpureus” (J Nat Prod, 2011).

Experiment [1] deals with NCI-H460. Briefly: Cytotoxicity against human NCI-H460 cells at 10 uM after 72 hrs by Alamar blue assay. It counts as functional, cell-based. Background: The colour change of resazurin is a common sign of viable cells or microbes.
The test system of experiment [2] is SF-268. Nature of the experiment: Cytotoxicity against human SF268 cells at 10 uM after 72 hrs by Alamar blue assay. It counts as functional, cell-based.
Experiment [3] has as its system MCF7. Briefly: Cytotoxicity against human MCF7 cells at 10 uM after 72 hrs by Alamar blue assay. The class given is functional, cell-based.
The subject of another experiment is PC-3M. Nature of the experiment: Cytotoxicity against human PC3M cells at 10 uM after 72 hrs by Alamar blue assay. It counts as functional, cell-based.
Experiment [4] concerns MDA-MB-231. Nature of the experiment: Cytotoxicity against human MDA-MB-231 cells at 10 uM after 72 hrs by Alamar blue assay. The class given is functional, cell-based.
The test system of experiment [5] is NCI-H460. Briefly: Cytotoxicity against human NCI-H460 cells after 72 hrs by Alamar blue assay. It counts as functional, cell-based. To be noted: NCI-H460, 72 h.
Experiment [6] relates to SF-268. Briefly: Cytotoxicity against human SF268 cells after 72 hrs by Alamar blue assay. It counts as functional, cell-based. The conditions noted are these: SF-268, 72 h.
Experiment [7] concerns MCF7. Nature of the experiment: Cytotoxicity against human MCF7 cells after 72 hrs by Alamar blue assay. The class given is functional, cell-based. To be noted: MCF7, 72 h.
The test system of experiment [8] is MDA-MB-231. Nature of the experiment: Cytotoxicity against human MDA-MB-231 cells after 72 hrs by Alamar blue assay. The class given is functional, cell-based. To be noted: MDA-MB-231, 72 h.
The nature of experiment [9]: Cytotoxicity against human PC3M cells after 72 hrs by Alamar blue assay. It counts as functional, cell-based. To be noted: PC-3M.
A further experiment has as its system PC-3. Nature of the experiment: Cytotoxicity against human PC3 cells after 72 hrs by Alamar blue assay. The class given is functional, cell-based. The conditions noted are these: PC-3, 72 h.
The next experiment relates to MIA PaCa-2. Briefly: Cytotoxicity against human MIAPaCa2 cells after 72 hrs by Alamar blue assay. The class given is functional, cell-based. To be noted: MIA PaCa-2, 72 h.
The next experiment deals with WI-38. Nature of the experiment: Cytotoxicity against human WI38 cells after 72 hrs by Alamar blue assay. It counts as cell-based. To be noted: WI-38, 72 h.
Experiment [10] relates to MDA-MB-231. Briefly: Inhibition of human MDA-MB-231 cell migration at 2 uM after 40 hrs by wound-healing assay. It counts as functional, cell-based. Summed up: (§1)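 Wound-healing assay: MDA-MB-231 cells grown in DMEM/Ham's F-12 with 10% FBS and gentamicin (50 μg/mL) at 37 °C, 5% CO2. Cells seeded at 150 000/well and grown 24 h to >90% confluent monolayer. Monolayer scratched with toothpick, washed with PBS, fresh medium added, compound in DMSO added in duplicate, 40 h. LY294002 7.5 μM positive control. Wound area measured by ImageJ from three photos per well.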

Experiment [11] deals with MDA-MB-231. Nature of the experiment: Inhibition of human MDA-MB-231 cell migration after 40 hrs by wound-healing assay. The class given is functional, cell-based. To be noted: MDA-MB-231, 40 h. Summed up:
as §1

For experiment [12], the system named is MDA-MB-231. Nature of the experiment: Antiproliferative activity against human MDA-MB-231 cells after 72 hrs by Alamar blue assay. It counts as functional, cell-based. To be noted: MDA-MB-231, 72 h. Summed up:
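alamarBlue proliferation/survival read-out in MDA-MB-231 after 72 h exposure. Reagent added to 10% final, 4 h incubation, fluorescence at ex 560/em 590 nm as percent of DMSO vehicle; IC50 and IC25 reported as mean ± error.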

Experiment [13] relates to MDA-MB-231. Nature of the experiment: Inhibition of human MDA-MB-231 cell migration at 5 uM after 40 hrs by wound-healing assay. The class given is functional, cell-based. Summed up: as §1

Calls of active or inactive are those of the source. The calls are words filed in the database; no cut-off is given here. Bounds are passed on as bounds.

The IC50 is the concentration at which inhibition is half-maximal. Regarding `C=C[C@]1(C)C=C2C(=O)[C@@]3(OC(C)=O)OC(=O)[C@@]4(CCCC(C)(C)[C@H]34)[C@@]2(O)CC1`, the result with NCI-H460 [1], with SF-268 [2], with MCF7 [3], with PC-3M and in the experiment with MDA-MB-231 [4] was Active. In addition, the IC50 was 2.8 µM in the experiment on NCI-H460 [5]; 4.9 µM in the experiment on SF-268 [6]; 2 µM in the experiment with MCF7 [7]; 2.5 µM in the experiment with MDA-MB-231 [8]; 2.7 µM in [9].

In the case of `COc1cccc2c1C(=O)c1c(O)c3c(c(O)c1C2=O)C[C@@](O)(C(=O)CO)C[C@@H]3O[C@H]1C[C@H](N)[C@H](O)[C@H](C)O1` [DOXORUBICIN], the IC50 in the experiment with NCI-H460 [5] turned out to be 0.3 µM; with SF-268 [6] it was 0.6 µM; in the experiment with MCF7 [7], 0.4 µM; with MDA-MB-231 [8], 0.5 µM; with PC-3 it was 0.3 µM; with MIA PaCa-2, 0.3 µM. In addition, the IC50 in the experiment on WI-38 was 0.8 µM.

What is called IC25 is the concentration needed for an effect of 25%. High values mean weaker potency, low ones greater potency. With `C=C[C@]1(C)C=C2C(=O)[C@@]3(O)OC(=O)[C@@]4(CCCC(C)(C)[C@H]34)[C@@]2(O)CC1` [SPHAEROPSIDIN A], the result with NCI-H460 [1], in the experiment on SF-268 [2], with MCF7 [3], with PC-3M and in the experiment on MDA-MB-231 [4] was Active. Also, the IC50 in the experiment with NCI-H460 [5] is 1.9 µM; with SF-268 [6], 2.1 µM; in the experiment with MCF7 [7], 3 µM; in the experiment with MDA-MB-231 [8], 1.4 µM; in the experiment on PC-3 it was 2.5 µM; in experiment [9], 2.4 µM. Further, the IC50 in the experiment with MIA PaCa-2 worked out at 2 µM; with WI-38, 3.7 µM; with MDA-MB-231 [11], 1.5 µM; with MDA-MB-231 [12], 3 µM. The inhibition result with MDA-MB-231 [10] was “Active”. The molecule also gave an IC25 in the experiment on MDA-MB-231 [12] of 1.5 µM.

In the case of `C=C[C@]1(C)C=C2C(=O)[C@@]3(O)OC(=O)[C@@]4(CCCC(C)(C)[C@H]34)[C@@]2(O)[C@H](O)C1` [SPHAEROPSIDIN D], the result in the experiment on NCI-H460 [1], with SF-268 [2], in the experiment with MCF7 [3], in the experiment on PC-3M and in the experiment on MDA-MB-231 [4] was Active. Besides, the IC50 is above 10 µM in the experiment on NCI-H460 [5]; 7.5 µM with SF-268 [6]; above 10 µM in the experiment with MCF7 [7]; 3.7 µM in the experiment with MDA-MB-231 [8]; 9.6 µM in the experiment with PC-3; above 10 µM in experiment [9]. Moreover, the IC50 is 9 µM with MIA PaCa-2, above 10 µM in the experiment on WI-38, 4.8 µM in the experiment with MDA-MB-231 [11] and above 5 µM with MDA-MB-231 [12]. Further, the inhibition result with MDA-MB-231 [13] is “Active”. In the experiment on MDA-MB-231 [12], this molecule came in with an IC25 above 5 µM.
